For assay [1], the system named is Escherichia coli. The assay can be described thus: Inhibition of Escherichia coli MetAP at 25 uM after 20 mins by HPLC analysis. The method, boiled down: (§1)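 Endpoint assay. Enzyme (50 nM) was preincubated with 25 μM compound for 20 min at 37 °C in 50 mM Tris pH 7.5, 100 mM NaCl, 100 μM CoCl2, 0.075% BSA. MGMM substrate (400 μM) was then added for 15 min (human MetAP-1) or 20 min (E. coli MetAP). Reactions were stopped with TFA. GMM product was quantified by RP-HPLC, UV 214 nm. Triplicate.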

Assay [2] addresses Methionine aminopeptidase 1 (Homo sapiens) (UniProt P53582). The assay can be described thus: Inhibition of human MetAP at 25 uM after 20 mins by HPLC analysis. In a few lines: as §1
Assay [3] relates to Escherichia coli. As to the kind of experiment: Inhibition of wild-type Escherichia coli MurA compound preincubated for 10 mins before substrate addition at 25 uM measured after 15 mins by LC-MS method.
For assay [4], the system named is Escherichia coli. The assay can be described thus: Inhibition of wild-type Escherichia coli MurB compound preincubated for 10 mins before substrate addition at 25 uM measured after 15 mins by LC-MS method. The method, boiled down: (§2)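 E. coli wild-type enzyme (4 nM) was preincubated with 25 μM compound for 10 min at 37 °C. Enzymatically generated nucleotide-sugar substrate (~200 μM) plus ATP (~200 μM), or NADPH 200 μM for MurB, was added for 10 min. Reactions were started with amino-acid cosubstrate (MurC–F) or EP-UNAG (MurB), run 15 min at 37 °C, and quenched with formic acid. Product was measured by negative-ESI LC-MS EIC peak area. MgCl2: MurC 10, MurD/E 2, MurF 5 mM; MurB had 5 mM KCl. All in 50 mM NH4HCO3, 0.07% BSA, 1% DMSO; triplicate.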

The test system of assay [5] is Escherichia coli. As to the kind of experiment: Inhibition of wild-type Escherichia coli MurC compound preincubated for 10 mins before substrate addition at 25 uM measured after 15 mins by LC-MS method. The method, boiled down:
as §2

The test system of assay [6] is Escherichia coli. As to the kind of experiment: Inhibition of wild-type Escherichia coli MurD compound preincubated for 10 mins before substrate addition at 25 uM measured after 15 mins by LC-MS method. In a few lines:
as §2

Assay [7] relates to Escherichia coli. As to the kind of experiment: Inhibition of wild-type Escherichia coli MurE compound preincubated for 10 mins before substrate addition at 25 uM measured after 15 mins by LC-MS method. The method, boiled down: as §2
The subject of assay [8] is Escherichia coli. As to the kind of experiment: Inhibition of wild-type Escherichia coli MurF compound preincubated for 10 mins before substrate addition at 25 uM measured after 15 mins by LC-MS method. The method, boiled down:
as §2

Assay [9] is described as follows: GSH reactivity of the compound assessed as adducts formation by RP-HPLC analysis. The method, boiled down:
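Fresh aqueous glutathione (10 mM solution) was added to 50 mM Tris-maleate buffer, pH 7.5. The reaction was started with compound from 10 mM DMSO stock (final 250 μM). Mixtures were followed by reversed-phase HPLC on an ODS column with a gradient to 100% B; rate constants are given in l·mol⁻¹·s⁻¹.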

Assay [10] concerns the target Genome polyprotein (dengue virus type 2) (UniProt P12823). The assay can be described thus: Inhibition of Dengue virus serotype 2 NS2B-NS3 protease at 50 uM.
Assay [11] concerns the target Genome polyprotein (West Nile virus) (UniProt P06935). As to the kind of experiment: Inhibition of West Nile virus NS2B-NS3 protease at 50 uM.
A further assay concerns the target Prothrombin (Bos taurus) (UniProt P00735). As to the kind of experiment: Inhibition of Bovine thrombin using Boc-Val-Pro-Arg-AMC as substrate compound preincubated at 25 uM for 15 mins by fluorescence assay. The method, boiled down: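 Bovine thrombin (final 10 nM) was preincubated 15 min with 25 μM compound in 50 mM Tris-HCl pH 7.5, 150 mM NaCl, 0.05% Tween 20. The reaction was started with Boc-Val-Pro-Arg-AMC (50 μM final). Fluorescence (ex 355/em 460 nm) was monitored continuously for 10 min; activity taken as slope (RFU/s). Triplicate.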

One may read the inhibition as the relative decrease from the control value, in per cent. A lower inhibition goes with a weak effect.

Chain of Genome polyprotein (West Nile virus) (P06935 whole entry): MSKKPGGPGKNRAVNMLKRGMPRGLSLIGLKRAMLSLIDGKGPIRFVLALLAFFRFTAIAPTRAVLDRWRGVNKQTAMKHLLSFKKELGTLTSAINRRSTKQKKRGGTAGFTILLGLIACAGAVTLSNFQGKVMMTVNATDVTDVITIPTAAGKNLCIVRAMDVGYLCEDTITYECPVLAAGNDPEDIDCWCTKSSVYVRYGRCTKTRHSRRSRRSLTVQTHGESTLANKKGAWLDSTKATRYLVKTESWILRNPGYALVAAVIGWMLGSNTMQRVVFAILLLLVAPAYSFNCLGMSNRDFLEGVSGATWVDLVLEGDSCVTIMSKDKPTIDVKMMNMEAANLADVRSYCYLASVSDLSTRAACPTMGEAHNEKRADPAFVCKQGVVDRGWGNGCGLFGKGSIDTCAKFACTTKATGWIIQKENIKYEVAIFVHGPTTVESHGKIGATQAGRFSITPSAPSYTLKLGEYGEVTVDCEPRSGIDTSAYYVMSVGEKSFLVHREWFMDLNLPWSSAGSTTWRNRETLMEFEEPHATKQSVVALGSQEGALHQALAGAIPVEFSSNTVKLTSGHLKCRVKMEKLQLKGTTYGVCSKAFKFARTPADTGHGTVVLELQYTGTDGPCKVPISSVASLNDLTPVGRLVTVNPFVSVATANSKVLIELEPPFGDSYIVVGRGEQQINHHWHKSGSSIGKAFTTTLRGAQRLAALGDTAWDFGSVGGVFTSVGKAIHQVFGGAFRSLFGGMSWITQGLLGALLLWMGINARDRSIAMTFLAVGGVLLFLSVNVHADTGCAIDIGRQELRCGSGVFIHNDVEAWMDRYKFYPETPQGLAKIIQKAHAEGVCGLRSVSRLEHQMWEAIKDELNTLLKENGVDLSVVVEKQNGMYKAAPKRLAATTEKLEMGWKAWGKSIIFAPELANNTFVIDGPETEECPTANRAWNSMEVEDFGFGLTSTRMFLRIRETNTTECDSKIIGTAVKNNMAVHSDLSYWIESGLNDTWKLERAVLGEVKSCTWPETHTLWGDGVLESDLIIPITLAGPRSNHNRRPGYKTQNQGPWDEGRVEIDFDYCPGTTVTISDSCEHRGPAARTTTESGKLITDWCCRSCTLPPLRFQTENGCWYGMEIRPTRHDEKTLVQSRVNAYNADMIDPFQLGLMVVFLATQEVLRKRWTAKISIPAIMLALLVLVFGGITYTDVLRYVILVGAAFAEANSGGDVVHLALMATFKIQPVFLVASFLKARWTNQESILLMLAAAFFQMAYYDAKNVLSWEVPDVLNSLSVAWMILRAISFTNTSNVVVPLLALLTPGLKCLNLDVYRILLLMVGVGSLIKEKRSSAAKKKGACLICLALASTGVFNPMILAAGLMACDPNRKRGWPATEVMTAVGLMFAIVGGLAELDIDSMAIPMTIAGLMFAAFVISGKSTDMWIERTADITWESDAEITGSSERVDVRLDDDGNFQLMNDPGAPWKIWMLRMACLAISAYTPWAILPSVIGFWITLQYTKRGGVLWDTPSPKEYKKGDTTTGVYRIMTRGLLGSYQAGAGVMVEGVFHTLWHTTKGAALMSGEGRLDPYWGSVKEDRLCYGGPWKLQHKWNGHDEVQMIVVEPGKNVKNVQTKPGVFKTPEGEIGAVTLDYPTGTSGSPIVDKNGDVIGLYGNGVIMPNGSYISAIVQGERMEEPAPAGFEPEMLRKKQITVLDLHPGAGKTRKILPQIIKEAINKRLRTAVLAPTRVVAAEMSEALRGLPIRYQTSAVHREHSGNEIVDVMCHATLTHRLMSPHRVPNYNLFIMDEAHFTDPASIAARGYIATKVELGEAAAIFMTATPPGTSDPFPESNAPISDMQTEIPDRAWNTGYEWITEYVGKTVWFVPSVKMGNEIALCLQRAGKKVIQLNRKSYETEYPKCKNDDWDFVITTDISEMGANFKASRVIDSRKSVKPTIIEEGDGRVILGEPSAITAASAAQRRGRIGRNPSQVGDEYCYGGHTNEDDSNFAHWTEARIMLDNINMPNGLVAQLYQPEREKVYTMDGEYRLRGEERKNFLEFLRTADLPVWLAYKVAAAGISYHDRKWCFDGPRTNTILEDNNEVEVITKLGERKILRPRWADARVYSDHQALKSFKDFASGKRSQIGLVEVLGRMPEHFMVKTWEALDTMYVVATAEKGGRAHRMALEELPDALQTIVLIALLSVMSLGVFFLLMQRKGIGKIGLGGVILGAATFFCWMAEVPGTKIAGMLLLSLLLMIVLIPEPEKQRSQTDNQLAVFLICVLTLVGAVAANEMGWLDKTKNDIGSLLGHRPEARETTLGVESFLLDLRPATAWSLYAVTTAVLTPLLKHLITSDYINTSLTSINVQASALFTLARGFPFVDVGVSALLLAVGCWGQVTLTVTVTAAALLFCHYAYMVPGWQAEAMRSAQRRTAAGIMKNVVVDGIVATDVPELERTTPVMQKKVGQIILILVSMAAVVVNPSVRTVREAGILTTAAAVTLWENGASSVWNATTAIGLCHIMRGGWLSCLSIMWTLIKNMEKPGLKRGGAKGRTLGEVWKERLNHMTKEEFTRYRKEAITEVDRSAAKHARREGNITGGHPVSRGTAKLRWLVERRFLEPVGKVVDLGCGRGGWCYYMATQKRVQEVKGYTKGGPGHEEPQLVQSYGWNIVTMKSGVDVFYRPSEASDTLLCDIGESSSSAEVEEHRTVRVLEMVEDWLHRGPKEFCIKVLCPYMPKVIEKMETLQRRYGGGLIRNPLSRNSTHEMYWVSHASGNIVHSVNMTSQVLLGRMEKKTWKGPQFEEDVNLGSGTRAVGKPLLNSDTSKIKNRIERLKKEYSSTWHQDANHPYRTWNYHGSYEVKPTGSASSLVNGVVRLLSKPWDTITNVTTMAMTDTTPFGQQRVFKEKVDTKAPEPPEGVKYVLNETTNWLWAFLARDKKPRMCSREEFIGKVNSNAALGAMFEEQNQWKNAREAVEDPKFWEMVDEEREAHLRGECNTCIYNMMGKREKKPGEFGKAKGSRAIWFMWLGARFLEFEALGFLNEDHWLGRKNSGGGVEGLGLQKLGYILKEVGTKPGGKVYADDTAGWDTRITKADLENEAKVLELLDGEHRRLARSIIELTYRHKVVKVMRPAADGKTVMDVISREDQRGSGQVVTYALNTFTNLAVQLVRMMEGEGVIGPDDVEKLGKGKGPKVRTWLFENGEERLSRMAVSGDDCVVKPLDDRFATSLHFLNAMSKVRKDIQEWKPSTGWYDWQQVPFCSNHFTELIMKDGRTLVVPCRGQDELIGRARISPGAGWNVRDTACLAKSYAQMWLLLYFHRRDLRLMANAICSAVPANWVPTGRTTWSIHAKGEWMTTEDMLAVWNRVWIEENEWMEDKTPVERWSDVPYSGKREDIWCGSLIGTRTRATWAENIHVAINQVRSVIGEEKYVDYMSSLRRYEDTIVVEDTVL

In the case of `O=C(Nc1ccc([N+](=O)[O-])cc1)n1ccnc1`, the inhibition (in the assay on Escherichia coli [1]; in [2]; in the assay on Escherichia coli [3]; in the assay on Escherichia coli [4]; with Escherichia coli [5]; in the assay on Escherichia coli [6]) was < 15% each time. For the same compound, the inhibition (in the assay on Escherichia coli [7]; with Escherichia coli [8]; in assay [10]; in [11]; on Prothrombin (Bos taurus)) was < 15% in each case. The Activity in assay [9] was < 0.1 L/mol/s.

Consider `C=CCNC1CCCC1`, for which the inhibition was < 15% in the assay on Escherichia coli [1]; < 15% in assay [2]; < 15% in the assay on Escherichia coli [3]; 17% with Escherichia coli [4]; < 15% with Escherichia coli [5]; < 15% in the assay with Escherichia coli [6]. Also, the inhibition (in the assay with Escherichia coli [7]; in the assay on Escherichia coli [8]; in [10]; in [11]; at Prothrombin (Bos taurus)) was < 15% throughout. Moreover, in [9], the Activity was < 0.1 L/mol/s.

Take `C=CCNC(CCCC)C(=O)OC` (stereo not drawn): the inhibition (in the assay on Escherichia coli [1]; in [2]; in the assay on Escherichia coli [3]; with Escherichia coli [4]; in the assay on Escherichia coli [5]; with Escherichia coli [6]) was < 15% throughout. Also, the inhibition (with Escherichia coli [7]; in the assay on Escherichia coli [8]; in [10]; in [11]; at Prothrombin (Bos taurus)) was < 15% each time. Further, the Activity in assay [9] is < 0.1 L/mol/s.

Take `N#CCC(=O)Nc1ccc([N+](=O)[O-])cc1`: the inhibition (with Escherichia coli [1]; in assay [2]; in the assay on Escherichia coli [3]; in the assay on Escherichia coli [4]; with Escherichia coli [5]; in the assay with Escherichia coli [6]) was < 15% throughout. Also, the inhibition (with Escherichia coli [7]; with Escherichia coli [8]; in assay [10]; in [11]; at Prothrombin (Bos taurus)) was < 15% throughout. In addition, the Activity in assay [9] is < 0.1 L/mol/s.

`O=C(CCl)Nc1ccc([N+](=O)[O-])cc1`: the inhibition (in the assay with Escherichia coli [1]; in assay [2]; in the assay on Escherichia coli [3]; in the assay with Escherichia coli [4]; with Escherichia coli [5]; in the assay with Escherichia coli [6]) was < 15% in each case. Besides, the inhibition (in the assay with Escherichia coli [7]; in the assay on Escherichia coli [8]; in assay [10]; in assay [11]; on Prothrombin (Bos taurus)) was < 15% throughout. Also, in assay [9], the Activity is < 0.1 L/mol/s.

In the case of `COc1ccc(NC(=O)n2ccnc2)cc1`, the inhibition was < 15% with Escherichia coli [1]; < 15% in assay [2]; 17% in the assay with Escherichia coli [3]; < 15% in the assay with Escherichia coli [4]; < 15% with Escherichia coli [5]; < 15% with Escherichia coli [6]. Further, the inhibition (in the assay with Escherichia coli [7]; in the assay on Escherichia coli [8]; in [10]; in [11]; against Prothrombin (Bos taurus)) was < 15% each time. The Activity in assay [9] is < 0.1 L/mol/s.

As for `N#CCC(=O)NCc1ccccc1`, the inhibition (with Escherichia coli [1]; in [2]; in the assay with Escherichia coli [3]; with Escherichia coli [4]; with Escherichia coli [5]; in the assay with Escherichia coli [6]) was < 15% in each case. Besides, the inhibition in the assay on Escherichia coli [7] was < 15%; in the assay on Escherichia coli [8], < 15%; in assay [10] it was < 15%; in [11], 18%; against Prothrombin (Bos taurus), < 15%. Moreover, the Activity in assay [9] is < 0.1 L/mol/s.

On to `C=CCNc1ccc(OC)cc1`, for which the inhibition in the assay with Escherichia coli [1] is < 15%; in assay [2] it was < 15%; in the assay on Escherichia coli [3], < 15%; with Escherichia coli [4], 20%; in the assay on Escherichia coli [5], < 15%; in the assay on Escherichia coli [6] it was < 15%. In addition, the inhibition (in the assay on Escherichia coli [7]; with Escherichia coli [8]; in assay [10]; in assay [11]; at Prothrombin (Bos taurus)) was < 15% each time. The Activity in assay [9] is < 0.1 L/mol/s.

On to `N#CCC(=O)Nc1ccc(F)cc1`, for which the inhibition (with Escherichia coli [1]; in assay [2]; with Escherichia coli [3]; in the assay on Escherichia coli [4]; in the assay on Escherichia coli [5]; with Escherichia coli [6]) was < 15% throughout. Also, the inhibition (with Escherichia coli [7]; with Escherichia coli [8]; in assay [10]; in assay [11]; on Prothrombin (Bos taurus)) was < 15% each time. Also, in [9], the Activity is < 0.1 L/mol/s.

Regarding `CNC(=O)CC#N`, the inhibition (in the assay on Escherichia coli [1]; in assay [2]; with Escherichia coli [3]; with Escherichia coli [4]; in the assay with Escherichia coli [5]; in the assay with Escherichia coli [6]) was < 15% in each case. Moreover, the inhibition (with Escherichia coli [7]; in the assay with Escherichia coli [8]; in assay [10]; in assay [11]; against Prothrombin (Bos taurus)) was < 15% each time. Also, in [9], the Activity was < 0.1 L/mol/s.

Take `O=C(CCl)Nc1ccc(F)cc1`: the inhibition (in the assay on Escherichia coli [1]; in assay [2]; with Escherichia coli [3]; in the assay with Escherichia coli [4]; with Escherichia coli [5]; with Escherichia coli [6]) was < 15% throughout. The inhibition (with Escherichia coli [7]; in the assay on Escherichia coli [8]; in assay [10]; in [11]; against Prothrombin (Bos taurus)) was < 15% in each case. The Activity in assay [9] is < 0.1 L/mol/s.

As for `Cc1ccc(NC(=O)n2ccnc2)cc1`, the inhibition (with Escherichia coli [1]; in assay [2]; in the assay on Escherichia coli [3]; in the assay with Escherichia coli [4]; in the assay on Escherichia coli [5]; with Escherichia coli [6]) was < 15% each time. The inhibition (with Escherichia coli [7]; in the assay on Escherichia coli [8]; in assay [10]; in [11]; at Prothrombin (Bos taurus)) was < 15% each time. In addition, the Activity in assay [9] was < 0.1 L/mol/s.

Take `N#CCC(=O)NCCc1ccccc1`: the inhibition (with Escherichia coli [1]; in [2]; with Escherichia coli [3]; in the assay with Escherichia coli [4]; with Escherichia coli [5]; in the assay with Escherichia coli [6]) was < 15% in each case. Further, the inhibition is < 15% with Escherichia coli [7]; < 15% in the assay on Escherichia coli [8]; < 15% in assay [10]; 22% in assay [11]; < 15% on Prothrombin (Bos taurus). Moreover, the Activity in [9] is < 0.1 L/mol/s.

On to `Cc1ccc(NC(=O)CC#N)cc1`, for which the inhibition (with Escherichia coli [1]; in assay [2]; with Escherichia coli [3]; in the assay with Escherichia coli [4]; in the assay on Escherichia coli [5]; in the assay on Escherichia coli [6]) was < 15% each time. For the same compound, the inhibition (in the assay with Escherichia coli [7]; in the assay with Escherichia coli [8]; in assay [10]; in [11]; against Prothrombin (Bos taurus)) was < 15% each time. Also, the Activity in [9] was < 0.1 L/mol/s.
